Test results from ChEMBL document CHEMBL1139875, “Discovery of 4-aminobutyric acid derivatives possessing anticonvulsant and antinociceptive activities: a hybrid pharmacophore approach” (2007).
Activity calls are given as the source filed them. The calls are words filed in the database; no cut-off is given here.

Columns and labels:
Rattus norvegicus [1] = test: Anti-dynamic allodynia effect in Sprague-Dawley rat SNL model assessed as latency to paw withdrawal 100 mg/kg, ip after 0.5 hr; type: functional; conditions: route intraperitoneal
How it was run: (§1)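 Left L5 spinal nerve ligation rats, tested preoperatively and 9 days postoperatively, then given 100 mg/kg i.p. (vehicle 30% v/v PEG 400 in water). After 10 min acclimatization, plantar surface of affected paw stroked mildly with a cotton-bud; paw lift response recorded. n = 4; retested 0.5-2.5 h post-dose.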

Mus musculus [2] = test: Anticonvulsant activity in Swiss Albino mouse at 100 mg/kg, ip after 0.5 hr by scPIC test; type: functional, organism-based; set-up: dose 100 mg/kg
How it was run: (§2)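 Mice (Swiss, 20-25 g) given i.p. doses of 30, 100 and 300 mg/kg under ADD program protocols, three per group, examined at 0.5 and 4 h in MES, scPTZ, scSTY or scPIC seizure tests. Value is the minimum dose protecting half or more of the mice.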

Rattus norvegicus [3] = test: Anti-dynamic allodynia effect in Sprague-Dawley rat SNL model assessed as latency to paw withdrawal 100 mg/kg, ip after 2.5 hrs; type: functional; conditions: route intraperitoneal; how it was run: as §1
Mus musculus [4] = test: Anticonvulsant activity in Swiss Albino mouse at 300 mg/kg, ip after 4 hrs by scSTY test; type: functional, organism-based; set-up: dose 300 mg/kg; how it was run: as §2
Rattus norvegicus [5] = test: Anti-dynamic allodynia effect in Sprague-Dawley rat SNL model assessed as latency to paw withdrawal 100 mg/kg, ip after 1 hr; type: functional; conditions: route intraperitoneal; how it was run: as §1
Rattus norvegicus [6] = test: Antihyperalgesic effects in Sprague-Dawley rat SNL model assessed as duration of paw withdrawal at 100 mg/kg, ip after 1.5 hrs, ip; type: functional; conditions: route intraperitoneal
How it was run: (§3)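 L5 SNL rats (n = 4), dosed 100 mg/kg i.p. (vehicle 30% v/v PEG 400 in water). Pin-prick to midplantar ipsilateral left hindpaw; withdrawal duration, mean of three responses; ≥2 s defined abnormal. Mean ± SEM; one-way ANOVA with Bonferroni versus predrug.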

Mus musculus [7] = test: Neurotoxicity in Swiss Albino mouse at 300 mg/kg, ip after 4 hrs by rotarod test; type: functional, organism-based; set-up: dose 300 mg/kg
How it was run: (§4)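 Swiss mice (20-25 g) are trained on an accelerating rotorod (10 rpm, 3.2 cm rod), then injected i.p. at 30, 100 or 300 mg/kg, with three per group. Neurotoxicity means failure to keep equilibrium for at least 1 min in each of three trials, checked at 0.5 and 4 h. The value reported is the minimum dose affecting half or more of the mice.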

Rattus norvegicus [8] = test: Anti-dynamic allodynia effect in Sprague-Dawley rat SNL model assessed as latency to paw withdrawal 100 mg/kg, ip after 2 hrs; type: functional; conditions: route intraperitoneal; how it was run: as §1
Mus musculus [9] = test: Anticonvulsant activity in Swiss Albino mouse at 300 mg/kg, ip after 4 hrs by MES test; type: functional, organism-based; set-up: dose 300 mg/kg; how it was run: as §2
Rattus norvegicus [10] = organism: Rattus norvegicus; test: Anti-dynamic allodynic effect in Sprague-Dawley rat CCI model assessed as latency to paw withdrawal after 2 hr; type: functional
How it was run: (§5)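 Rats with sciatic nerve chronic constriction injury (pentobarbital 65 mg/kg i.p. anaesthesia), baseline and day 9 testing, then drug per randomization table. After 10 min acclimatization, affected plantar surface stroked mildly with a cotton-bud; paw lift recorded. n = 4; retested 0.5-2.5 h post-dose.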

Rattus norvegicus [11] = organism: Rattus norvegicus; test: Anti-dynamic allodynic effect in Sprague-Dawley rat CCI model assessed as latency to paw withdrawal after 1 hr; type: functional; how it was run: as §5
Rattus norvegicus [12] = test: Antihyperalgesic effects in Sprague-Dawley rat SNL model assessed as duration of paw withdrawal at 100 mg/kg, ip after 2 hrs, ip; type: functional; conditions: route intraperitoneal; how it was run: as §3
Rattus norvegicus [13] = test: Effect on spontaneous pain in Sprague-Dawley rat SNL model assessed as duration of paw withdrawal at 100 mg/kg, ip after 0.5 hr; type: functional; conditions: route intraperitoneal
How it was run: (§6)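 Rats underwent left L5 spinal nerve ligation (Kim and Chung) under i.p. pentobarbital (65 mg/kg). Spontaneous pain is recorded for 5 min after 10 min acclimatization, as cumulative duration the ipsilateral paw is lifted, excluding locomotor lifts. Dosing is 100 mg/kg i.p. in 30% v/v PEG 400/water, with testing at 0.5–2.5 h. Four rats, mean ± SEM versus predrug, one-way ANOVA with Bonferroni.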

Rattus norvegicus [14] = test: Effect on spontaneous pain in Sprague-Dawley rat SNL model assessed as duration of paw withdrawal at 100 mg/kg, ip after 2 hrs; type: functional; conditions: route intraperitoneal; how it was run: as §6
Mus musculus [15] = test: Anticonvulsant activity in Swiss Albino mouse at 300 mg/kg, ip after 0.5 hr by MES test; type: functional, organism-based; set-up: dose 300 mg/kg; how it was run: as §2
Rattus norvegicus [16] = organism: Rattus norvegicus; test: Anti-dynamic allodynic effect in Sprague-Dawley rat CCI model assessed as latency to paw withdrawal after 1.5 hr; type: functional; how it was run: as §5
Rattus norvegicus [17] = test: Antihyperalgesic effects in Sprague-Dawley rat CCI model assessed as duration of paw withdrawal at 100 mg/kg, ip after 2.5 hrs; type: functional; conditions: route intraperitoneal
Mus musculus [18] = test: Anticonvulsant activity in Swiss Albino mouse at 300 mg/kg, ip after 0.5 hr by scPTZ test; type: functional, organism-based; set-up: dose 300 mg/kg; how it was run: as §2
Rattus norvegicus [19] = test: Antihyperalgesic effects in Sprague-Dawley rat SNL model assessed as duration of paw withdrawal at 100 mg/kg, ip after 0.5 hr, ip; type: functional; conditions: route intraperitoneal; how it was run: as §3
Mus musculus [20] = test: Anticonvulsant activity in Swiss Albino mouse at 100 mg/kg, ip after 4 hrs by scPIC test; type: functional, organism-based; set-up: dose 100 mg/kg; how it was run: as §2
Rattus norvegicus [21] = test: Effect on spontaneous pain in Sprague-Dawley rat SNL model assessed as duration of paw withdrawal at 100 mg/kg, ip after 1.5 hrs; type: functional; conditions: route intraperitoneal; how it was run: as §6
Mus musculus [22] = test: Analgesic activity in Swiss Albino mouse assessed as number of acetic acid-induced writhing per 30 min after 100 mg/kg, ip; type: functional; conditions: route intraperitoneal
How it was run: (§7)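 Mice in groups of six dosed i.p. at 100 mg/kg, controls receiving 30% v/v PEG 400 in water. Writhing induced by i.p. 0.1 mL of 3% v/v acetic acid 1 h after drug. Writhes (abdominal stretch with at least one hind limb extended) counted over 30 min; % inhibition calculated. Mean ± SEM, Student's t test.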

Rattus norvegicus [23] = test: Antihyperalgesic effects in Sprague-Dawley rat CCI model assessed as duration of paw withdrawal at 100 mg/kg, ip after 1.5 hrs; type: functional; conditions: route intraperitoneal
Rattus norvegicus [24] = test: Antihyperalgesic effects in Sprague-Dawley rat CCI model assessed as duration of paw withdrawal at 100 mg/kg, ip after 0.5 hr; type: functional; conditions: route intraperitoneal
Mus musculus [25] = test: Analgesic activity in Swiss Albino mouse assessed as inhibition of acetic acid-induced writhing responses at 100 mg/kg, ip; type: functional; conditions: route intraperitoneal; how it was run: as §7
Rattus norvegicus [26] = organism: Rattus norvegicus; test: Anti-dynamic allodynic effect in Sprague-Dawley rat CCI model assessed as latency to paw withdrawal after 2.5 hr; type: functional; how it was run: as §5
Rattus norvegicus [27] = test: Anti-dynamic allodynia effect in Sprague-Dawley rat SNL model assessed as latency to paw withdrawal 100 mg/kg, ip after 1.5 hrs; type: functional; conditions: route intraperitoneal; how it was run: as §1
Mus musculus [28] = test: Neurotoxicity in Swiss Albino mouse at 300 mg/kg, ip after 0.5 hr by rotarod test; type: functional, organism-based; set-up: dose 300 mg/kg; how it was run: as §4
Rattus norvegicus [29] = test: Antihyperalgesic effects in Sprague-Dawley rat CCI model assessed as duration of paw withdrawal at 100 mg/kg, ip after 2 hrs; type: functional; conditions: route intraperitoneal
Rattus norvegicus [30] = organism: Rattus norvegicus; test: Anti-dynamic allodynic effect in Sprague-Dawley rat CCI model assessed as latency to paw withdrawal after 0.5 hr; type: functional; how it was run: as §5
Rattus norvegicus [31] = test: Antihyperalgesic effects in Sprague-Dawley rat SNL model assessed as duration of paw withdrawal at 100 mg/kg, ip after 1 hr, ip; type: functional; conditions: route intraperitoneal; how it was run: as §3
Rattus norvegicus [32] = test: Effect on spontaneous pain in Sprague-Dawley rat SNL model assessed as duration of paw withdrawal at 100 mg/kg, ip after 1 hr; type: functional; conditions: route intraperitoneal; how it was run: as §6
Rattus norvegicus [33] = test: Antihyperalgesic effects in Sprague-Dawley rat SNL model assessed as duration of paw withdrawal at 100 mg/kg, ip after 2.5 hrs, ip; type: functional; conditions: route intraperitoneal; how it was run: as §3
Mus musculus [34] = test: Anticonvulsant activity in Swiss Albino mouse at 300 mg/kg, ip after 0.5 hr by scSTY test; type: functional, organism-based; set-up: dose 300 mg/kg; how it was run: as §2
Rattus norvegicus [35] = test: Antihyperalgesic effects in Sprague-Dawley rat CCI model assessed as duration of paw withdrawal at 100 mg/kg, ip after 1 hr; type: functional; conditions: route intraperitoneal
Rattus norvegicus [36] = test: Effect on spontaneous pain in Sprague-Dawley rat SNL model assessed as duration of paw withdrawal at 100 mg/kg, ip after 2.5 hrs; type: functional; conditions: route intraperitoneal; how it was run: as §6

Compound: O=C(O)CCCNC(=O)N/N=C/c1ccc(Cl)cc1
- Activity (Rattus norvegicus [1]): 4.5 s
- Activity (Mus musculus [2]): Active
- Activity (Rattus norvegicus [3]): 0.35 s
- Activity (Mus musculus [4]): Active
- Activity (Rattus norvegicus [5]): 4.2 s
- Activity (Rattus norvegicus [6]): 12.3 s
- Activity (Mus musculus [7]): inactive
- Activity (Rattus norvegicus [8]): 0.8 s
- Activity (Mus musculus [9]): inactive
- Activity (Rattus norvegicus [10]): 14.5 s
- Activity (Rattus norvegicus [11]): 3.5 s
- Activity (Rattus norvegicus [12]): 5.6 s
- Activity (Rattus norvegicus [13]): 33.1 s
- Activity (Rattus norvegicus [14]): 11.2 s
- Activity (Mus musculus [15]): inactive
- Activity (Rattus norvegicus [16]): 1.1 s
- Activity (Rattus norvegicus [17]): 7.2 s
- Activity (Mus musculus [18]): inactive
- Activity (Rattus norvegicus [19]): 24.6 s
- Activity (Mus musculus [20]): Active
- Activity (Rattus norvegicus [21]): 12.7 s
- Activity (Mus musculus [22]): 59.3
- Activity (Rattus norvegicus [23]): 4.4 s
- Activity (Rattus norvegicus [24]): 7.9 s
- inhibition in vivo at 100 mg/kg (Mus musculus [25]): 68%
- Activity (Rattus norvegicus [26]): 13 s
- Activity (Rattus norvegicus [27]): 11.3 s
- Activity (Mus musculus [28]): inactive
- Activity (Rattus norvegicus [29]): 4.2 s
- Activity (Rattus norvegicus [30]): 14.9 s
- Activity (Rattus norvegicus [31]): 17.3 s
- Activity (Rattus norvegicus [32]): 14 s
- Activity (Rattus norvegicus [33]): 17.9 s
- Activity (Mus musculus [34]): Active
- Activity (Rattus norvegicus [35]): 7.8 s
- Activity (Rattus norvegicus [36]): 15.9 s
